The target in test [1] is Beta-1 adrenergic receptor (Homo sapiens, UniProt P08588). The experiment in a line: Displacement of [125I]-pindolol from human recombinant adrenergic Beta1 receptor expressed in Flp-In CHO cells after 90 mins by microbeta scintillation counting method. Type of test: cell-based. Put shortly:
(§1)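 Radioligand binding run by the NIMH Psychoactive Drug Screening Program. […] Otherwise Ki comes from sigmoidal curve fits of triplicate measurements in a single experiment, or is averaged over repeated experiments each run in triplicate.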
(Loss of bound radioactivity is the signal in a displacement assay; it reports binding, not function.)

The nature of test [2]: Displacement of [3H]-Flunitrazepam from BZP receptor in rat brain after 90 mins by microbeta scintillation counting method. Type of test: tissue-based. In short, it runs like this:
(§2)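 Radioligand binding run by the NIMH Psychoactive Drug Screening Program. Otherwise Ki comes from sigmoidal curve fits of triplicate measurements in a single experiment, or is averaged over repeated experiments each run in triplicate.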

In a further test the target is D(2) dopamine receptor (Homo sapiens, UniProt P14416). The experiment in a line: Displacement of [3H]-N-methylspiperone from human recombinant dopamine D2 receptor expressed in stable fibroblast cells after 90 mins by microbeta scintillation counting method. It is filed as cell-based. In short, it runs like this:
as §1

Test [3] deals with GABA-A receptor; anion channel. The experiment in a line: Displacement of [3H]-Muscimol from GABAA receptor in rat brain incubated for 90 mins by microbeta scintillation counting method. It is filed as tissue-based. In short, it runs like this:
as §2

Test [4] concerns the target T1, Histamine H2 receptor (Homo sapiens, UniProt P25021). The experiment in a line: Displacement of [125I]-Iodoaminopotentidine from human recombinant histamine H2 receptor expressed in stable HEK cells after 90 mins by microbeta scintillation counting method. It is filed as cell-based. Put shortly:
as §1

The target in test [5] is T2, Muscarinic acetylcholine receptor M3 (Homo sapiens, UniProt P20309). The experiment in a line: Displacement of [3H]-QNB/[3H]-NMS from human recombinant Muscarinic acetylcholine M3 receptor expressed in stable CHO cells after 90 mins by microbeta scintillation counting method. It is filed as cell-based. Put shortly:
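Radioligand binding was run by the NIMH Psychoactive Drug Screening Program. Compounds were first screened at 10 μM. Those giving ≥50% binding were taken to full competition curves. Ki is reported as pKi from a sigmoidal curve fit of triplicate measurements in a single experiment; the error is the curve-fit error.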
Target sequence in this assay (P20309 whole entry): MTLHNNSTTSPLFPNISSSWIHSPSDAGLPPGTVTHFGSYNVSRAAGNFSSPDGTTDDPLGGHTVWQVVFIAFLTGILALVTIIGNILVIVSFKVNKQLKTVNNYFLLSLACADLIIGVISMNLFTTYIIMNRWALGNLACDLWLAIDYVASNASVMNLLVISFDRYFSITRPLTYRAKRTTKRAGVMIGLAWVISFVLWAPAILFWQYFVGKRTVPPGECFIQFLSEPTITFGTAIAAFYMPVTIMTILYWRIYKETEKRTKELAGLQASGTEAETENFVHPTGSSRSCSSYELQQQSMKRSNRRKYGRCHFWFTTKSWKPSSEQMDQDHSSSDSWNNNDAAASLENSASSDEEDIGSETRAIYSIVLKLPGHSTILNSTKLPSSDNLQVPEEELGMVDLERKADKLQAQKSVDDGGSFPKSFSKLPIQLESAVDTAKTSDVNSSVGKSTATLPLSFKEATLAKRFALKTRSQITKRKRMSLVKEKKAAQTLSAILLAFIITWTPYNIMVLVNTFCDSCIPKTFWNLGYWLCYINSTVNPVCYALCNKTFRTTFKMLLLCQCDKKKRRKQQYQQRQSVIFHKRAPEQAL

Test [6] deals with Sigma non-opioid intracellular receptor 1 (Homo sapiens, UniProt Q99720). The experiment in a line: Displacement of [3H]-Pentazocine from human recombinant sigma1 receptor expressed in HEKT cells after 90 mins by microbeta scintillation counting method. It is filed as cell-based.
Chain of Sigma non-opioid intracellular receptor 1 (Q99720 whole entry): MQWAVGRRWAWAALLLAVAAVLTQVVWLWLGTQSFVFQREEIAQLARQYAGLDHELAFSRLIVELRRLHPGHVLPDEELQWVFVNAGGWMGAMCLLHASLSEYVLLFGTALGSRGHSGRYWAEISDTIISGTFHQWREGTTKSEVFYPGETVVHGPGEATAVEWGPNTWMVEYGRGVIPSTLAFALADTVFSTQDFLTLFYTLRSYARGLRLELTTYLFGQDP
Test [7] has as its target Sigma intracellular receptor 2 (Homo sapiens, UniProt Q5BJF2). The experiment in a line: Displacement of […] from human recombinant sigma2 receptor expressed in HEKT cells after 90 mins by microbeta scintillation counting method. It is filed as cell-based. In short, it runs like this: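 Run by NIMH Psychoactive Drug Screening Program. Otherwise, competition binding curves are generated and pKi is taken from a sigmoidal curve fit. Data are either triplicate measurements within one experiment, with the error from the fit, or the mean of repeated experiments, each run in triplicate.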

For test [8], the target named is 5-hydroxytryptamine receptor 1B (Homo sapiens, UniProt P28222). The experiment in a line: Displacement of [3H]5-CT from human recombinant 5-HT1B receptor expressed in stable HEK cells at 10 uM after 90 mins by microbeta scintillation counting method relative to control. Type of test: cell-based.
Chain of 5-hydroxytryptamine receptor 1B (P28222 whole entry): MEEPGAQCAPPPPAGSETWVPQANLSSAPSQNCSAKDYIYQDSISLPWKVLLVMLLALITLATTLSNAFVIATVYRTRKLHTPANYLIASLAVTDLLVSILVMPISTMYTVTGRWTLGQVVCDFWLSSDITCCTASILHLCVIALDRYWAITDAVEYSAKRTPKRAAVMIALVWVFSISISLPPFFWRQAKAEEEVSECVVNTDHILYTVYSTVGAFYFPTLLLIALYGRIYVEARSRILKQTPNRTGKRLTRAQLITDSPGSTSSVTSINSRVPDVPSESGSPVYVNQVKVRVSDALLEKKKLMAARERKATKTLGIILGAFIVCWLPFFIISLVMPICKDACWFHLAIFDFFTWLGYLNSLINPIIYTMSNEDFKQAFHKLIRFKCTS
Test [9] addresses T3, Alpha-1A adrenergic receptor (Homo sapiens) (UniProt P35348).
T3 sequence (whole entry): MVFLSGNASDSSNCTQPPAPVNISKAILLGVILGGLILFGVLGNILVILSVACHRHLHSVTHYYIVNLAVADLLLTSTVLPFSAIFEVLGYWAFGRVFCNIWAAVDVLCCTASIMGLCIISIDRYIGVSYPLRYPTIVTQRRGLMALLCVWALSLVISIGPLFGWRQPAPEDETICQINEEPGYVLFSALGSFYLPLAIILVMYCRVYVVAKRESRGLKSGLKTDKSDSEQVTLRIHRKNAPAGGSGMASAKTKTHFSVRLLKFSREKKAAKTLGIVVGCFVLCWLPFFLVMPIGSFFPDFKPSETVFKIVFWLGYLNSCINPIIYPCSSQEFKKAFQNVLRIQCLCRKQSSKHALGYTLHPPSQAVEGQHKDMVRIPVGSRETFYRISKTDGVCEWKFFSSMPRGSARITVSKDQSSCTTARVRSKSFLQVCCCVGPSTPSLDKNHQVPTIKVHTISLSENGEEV
The experiment in a line: Displacement of [3H]-Prazosin from human recombinant adrenergic alpha1A receptor expressed in cells at 10 uM after 90 mins by microbeta scintillation counting method relative to control. Type of test: cell-based.

Test [10] concerns the target T4, Alpha-1D adrenergic receptor (Homo sapiens) (UniProt P25100).
T4 sequence (whole entry): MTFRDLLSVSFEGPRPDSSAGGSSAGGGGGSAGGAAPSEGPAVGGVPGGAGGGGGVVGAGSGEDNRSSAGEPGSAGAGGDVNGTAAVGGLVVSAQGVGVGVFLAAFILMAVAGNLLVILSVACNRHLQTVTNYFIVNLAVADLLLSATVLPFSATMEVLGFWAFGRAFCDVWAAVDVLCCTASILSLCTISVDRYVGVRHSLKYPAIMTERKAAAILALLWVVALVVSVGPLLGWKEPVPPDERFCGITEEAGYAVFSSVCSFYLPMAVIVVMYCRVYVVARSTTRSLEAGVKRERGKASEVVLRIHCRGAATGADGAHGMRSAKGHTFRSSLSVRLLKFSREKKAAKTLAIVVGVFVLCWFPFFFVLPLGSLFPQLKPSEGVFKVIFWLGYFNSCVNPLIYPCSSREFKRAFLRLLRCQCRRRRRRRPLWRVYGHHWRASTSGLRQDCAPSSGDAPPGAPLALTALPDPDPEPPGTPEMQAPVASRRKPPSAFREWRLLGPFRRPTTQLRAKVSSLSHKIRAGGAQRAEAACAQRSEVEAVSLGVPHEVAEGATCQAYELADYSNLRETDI
The experiment in a line: Displacement of [3H]-Prazosin from human recombinant adrenergic Alpha1D receptor expressed in cells at 10 uM after 90 mins by microbeta scintillation counting method relative to control. It is filed as cell-based.

Test [11] deals with T1, Histamine H2 receptor. The experiment in a line: Displacement of [125I]-Iodoaminopotentidine from human recombinant histamine H2 receptor expressed in stable HEK cells at 10 uM after 90 mins by microbeta scintillation counting method relative to control. It is filed as cell-based. In short, it runs like this:
as §1

Test [12] deals with T2, Muscarinic acetylcholine receptor M3. The experiment in a line: Displacement of [3H]-QNB/[3H]-NMS from human recombinant Muscarinic acetylcholine M3 receptor expressed in stable CHO cells at 10 uM after 90 mins by microbeta scintillation counting method relative to control. It is filed as cell-based.
Target sequence in this assay (P20309 whole entry, looked up): as the sequence (P20309 whole entry) above
The species named for a further test is Rattus norvegicus. The experiment in a line: Displacement of [3H]-PK11195 from PBR receptor in rat brain at 10 uM incubated for 90 mins by microbeta scintillation counting method relative to control. Type of test: tissue-based. In short, it runs like this: as §1
Test [13] addresses 5-hydroxytryptamine receptor 2A (Homo sapiens, UniProt P28223). The experiment in a line: Displacement of [3H]-Ketanserin from human recombinant 5-HT2A receptor transiently expressed in HEKT cells after 90 mins by microbeta scintillation counting method. Type of test: cell-based. In short, it runs like this:
as §1

A value given as a limit tells only on which side of the number the result lay.

Broadly, the pKi is −log10 of the Ki, conventionally taken in molar units. Lower therefore signals a large Ki. As usually defined, the inhibition is the relative decrease from the control value, in per cent.

Chain of D(2) dopamine receptor (P14416 whole entry): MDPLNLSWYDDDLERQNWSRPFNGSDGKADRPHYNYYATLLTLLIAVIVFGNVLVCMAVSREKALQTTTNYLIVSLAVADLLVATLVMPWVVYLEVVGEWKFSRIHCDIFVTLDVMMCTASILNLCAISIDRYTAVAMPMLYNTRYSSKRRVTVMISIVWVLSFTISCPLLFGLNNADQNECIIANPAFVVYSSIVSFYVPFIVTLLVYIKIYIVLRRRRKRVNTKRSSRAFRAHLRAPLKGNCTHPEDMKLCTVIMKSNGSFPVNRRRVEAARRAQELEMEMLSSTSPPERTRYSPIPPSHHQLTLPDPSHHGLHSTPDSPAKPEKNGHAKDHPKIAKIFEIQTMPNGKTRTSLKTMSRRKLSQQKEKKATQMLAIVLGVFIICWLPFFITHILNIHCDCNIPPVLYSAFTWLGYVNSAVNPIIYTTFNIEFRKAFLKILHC
Chain of Sigma intracellular receptor 2 (Q5BJF2 whole entry): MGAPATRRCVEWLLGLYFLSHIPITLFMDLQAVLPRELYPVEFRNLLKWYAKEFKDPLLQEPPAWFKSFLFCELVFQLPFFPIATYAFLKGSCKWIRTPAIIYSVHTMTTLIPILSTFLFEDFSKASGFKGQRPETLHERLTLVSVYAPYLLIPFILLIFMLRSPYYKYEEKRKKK
Chain of Beta-1 adrenergic receptor (P08588 whole entry): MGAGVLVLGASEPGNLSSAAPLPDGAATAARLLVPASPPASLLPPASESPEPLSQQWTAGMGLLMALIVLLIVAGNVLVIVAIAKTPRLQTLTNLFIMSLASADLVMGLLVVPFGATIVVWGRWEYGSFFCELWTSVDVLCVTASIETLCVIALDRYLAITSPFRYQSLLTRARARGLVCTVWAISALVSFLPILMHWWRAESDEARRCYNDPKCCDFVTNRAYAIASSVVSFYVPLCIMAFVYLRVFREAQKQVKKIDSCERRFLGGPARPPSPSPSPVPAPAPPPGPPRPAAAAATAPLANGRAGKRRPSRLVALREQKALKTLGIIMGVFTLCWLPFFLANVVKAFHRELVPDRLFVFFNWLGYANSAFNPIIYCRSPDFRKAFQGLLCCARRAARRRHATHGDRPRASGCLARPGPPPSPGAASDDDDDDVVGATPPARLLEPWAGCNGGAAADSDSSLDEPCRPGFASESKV
T1 sequence (P25021 whole entry): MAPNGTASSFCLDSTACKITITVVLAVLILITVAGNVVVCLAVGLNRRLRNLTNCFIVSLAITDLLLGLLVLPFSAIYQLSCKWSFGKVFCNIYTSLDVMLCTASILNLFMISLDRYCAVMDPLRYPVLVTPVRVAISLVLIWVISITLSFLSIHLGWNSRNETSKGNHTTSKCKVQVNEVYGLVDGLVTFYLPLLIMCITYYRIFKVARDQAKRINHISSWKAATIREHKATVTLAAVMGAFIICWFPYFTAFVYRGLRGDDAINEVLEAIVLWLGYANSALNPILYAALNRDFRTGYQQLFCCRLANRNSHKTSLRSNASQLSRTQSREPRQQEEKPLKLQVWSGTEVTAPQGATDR
Chain of 5-hydroxytryptamine receptor 2A (P28223 whole entry): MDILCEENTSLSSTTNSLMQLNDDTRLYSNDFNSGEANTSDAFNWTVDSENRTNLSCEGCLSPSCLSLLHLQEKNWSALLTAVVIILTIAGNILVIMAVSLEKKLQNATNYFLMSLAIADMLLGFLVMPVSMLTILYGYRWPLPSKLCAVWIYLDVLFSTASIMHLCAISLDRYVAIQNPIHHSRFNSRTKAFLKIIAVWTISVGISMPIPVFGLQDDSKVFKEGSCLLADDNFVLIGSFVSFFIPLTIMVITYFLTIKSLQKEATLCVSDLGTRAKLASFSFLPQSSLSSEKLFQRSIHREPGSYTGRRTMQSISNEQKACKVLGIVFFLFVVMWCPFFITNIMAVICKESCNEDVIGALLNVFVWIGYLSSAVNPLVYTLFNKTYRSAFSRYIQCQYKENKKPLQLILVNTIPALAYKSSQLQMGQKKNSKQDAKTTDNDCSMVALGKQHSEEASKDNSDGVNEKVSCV

Consider `COc1cc(OC)c2c(c1)OC[C@@]1(C)NCC[C@@H]21` (racemic), for which the Ki was 1 µM in [1]; > 10 µM on D(2) dopamine receptor; > 10 µM at Histamine H2 receptor [4]; > 10 µM in test [5]; 0.044 µM in [6] (read-out: Ki); > 10 µM in test [7]. The negative logarithm of the Ki (pKi) in test [2] is 5.2; in test [3] it was < 5. Besides, the inhibition (in test [8]; in test [9]; in [10]; at Histamine H2 receptor [11]; in test [12]; in the test listed under Rattus norvegicus) was < 50% each time.

On to `C[C@@]12CN(c3ccccc3)c3ccccc3[C@@H]1CCN2` (racemic), for which the Ki was 3.16 µM in test [1]; > 10 µM at D(2) dopamine receptor; 2 µM at Histamine H2 receptor [4]; > 10 µM in test [5]; 1 µM in test [7].

Take `CC[C@H]1c2cc(OC)ccc2CC[C@@]1(C)N` (racemic): the Ki was > 10 µM in [13]; > 10 µM in [1]; > 10 µM at D(2) dopamine receptor; > 10 µM on Histamine H2 receptor [4]; > 10 µM in test [5]; 0.126 µM in test [6] (read-out: pKi (converted)). Further, the Ki in test [7] was > 10 µM. Moreover, the pKi in test [2] is recorded as 5.8; in test [3] it was < 5. Further, the inhibition (in test [8]; in test [9]; in [10]; at Histamine H2 receptor [11]; in test [12]; in the test filed under Rattus norvegicus) was < 50% in each case.

Regarding `CC[C@H]1c2cc(C)ccc2OC[C@@]1(C)N` (racemic), the Ki in [13] was > 10 µM; in [1], > 10 µM; at D(2) dopamine receptor, > 10 µM; on Histamine H2 receptor [4] it was > 10 µM; in [5] it was > 10 µM; in test [6] (read-out: pKi (converted)) it was 1 µM. In addition, the Ki in test [7] is > 10 µM. For the same compound, the negative logarithm of the Ki (pKi) in [2] and in test [3] was < 5 in each case. In addition, the inhibition (in test [8]; in test [9]; in test [10]; at Histamine H2 receptor [11]; in [12]; in the test listed under Rattus norvegicus) was < 50% in each case.

In the case of `CC[C@H]1c2ccccc2N(c2ccccc2)C[C@@]1(C)N` (racemic), the Ki in [13] was > 10 µM; in [1] it was > 10 µM; on D(2) dopamine receptor, > 10 µM; on Histamine H2 receptor [4], > 10 µM; in test [5], > 10 µM; in [6] (read-out: pKi (converted)), 0.316 µM. The Ki in [7] is 0.631 µM.

Values taken from ChEMBL document CHEMBL4304834, “3-Amino-chromanes and Tetrahydroquinolines as Selective 5-HT2B, 5-HT7, or σ1 Receptor Ligands” (ACS Med Chem Lett, 2019).
